Measured values published in PMC9727797 (Molecular Biology of the Cell, 2022).

Key:
RPE-1 cells = test: Live cell imaging of metaphase duration; assay type: cell-based, human; details: Munesib-1 50 µM, Fift-IN and GW108X 25 µM
KIF15-N700 = molecular target: T1, KIF15-N700 (Homo sapiens, UniProt Q9NS87); test: Microtubule gliding assay; assay type: biochemical; details: 25 µM, singlicate
T1 sequence (Q9NS87 1-700 limits assumed): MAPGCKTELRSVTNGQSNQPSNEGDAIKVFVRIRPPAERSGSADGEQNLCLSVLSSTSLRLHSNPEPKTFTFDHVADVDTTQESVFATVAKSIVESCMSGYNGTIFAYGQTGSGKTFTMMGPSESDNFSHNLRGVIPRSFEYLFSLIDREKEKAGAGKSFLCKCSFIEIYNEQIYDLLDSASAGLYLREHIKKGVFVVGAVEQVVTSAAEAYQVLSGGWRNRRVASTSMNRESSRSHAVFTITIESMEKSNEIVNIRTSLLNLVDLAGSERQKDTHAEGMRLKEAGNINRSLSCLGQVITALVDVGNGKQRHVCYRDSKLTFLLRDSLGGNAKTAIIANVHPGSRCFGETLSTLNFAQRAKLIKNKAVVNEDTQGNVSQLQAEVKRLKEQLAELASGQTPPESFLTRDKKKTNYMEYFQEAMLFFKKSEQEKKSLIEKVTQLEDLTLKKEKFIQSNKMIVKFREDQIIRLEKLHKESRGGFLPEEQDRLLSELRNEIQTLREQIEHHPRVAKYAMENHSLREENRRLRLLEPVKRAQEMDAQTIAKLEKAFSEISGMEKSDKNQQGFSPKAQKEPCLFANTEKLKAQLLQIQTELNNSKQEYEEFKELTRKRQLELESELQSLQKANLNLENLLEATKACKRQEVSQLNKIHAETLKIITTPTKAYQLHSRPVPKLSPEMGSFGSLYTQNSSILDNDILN
How it was run: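 His6-KIF15-N700 was expressed in High Five insect cells, then purified by Ni-NTA and Superdex 200 gel filtration. Microtubule gliding was imaged every 5 s for 1 min at 100×. Velocity was taken as distance travelled in 1 min, from ≥15 microtubules at each of three slide locations (n ≥ 50 per slide). Concentration-response curves used eight concentrations from 10 nM up to 30 or 100 µM, in triplicate. Single-point derivative tests used 25 µM.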

KIRC-1 cells = test: Preanaphase spindle monopolarity, KIRC-1 cells; assay type: cell-based, human; details: 25 µM
How it was run: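 TP53–/– RPE-1 and KIRC-1 cells were grown in DMEM with 10% FBS, penicillin and streptomycin; KIRC-1 medium also contained 10 μM STLC. Cells on coverslips were treated overnight with increasing test-compound concentrations or DMSO. They were then methanol-fixed and stained for KIF15, tubulin and DNA. Preanaphase spindles were scored monopolar or bipolar, in triplicate with n = 100 per replicate (± SEM).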

TP53–/– RPE-1 cells = test: STLC selection; assay type: cell-based, human; details: 24 d; 10 μM STLC; some cells acquired resistance and formed colonies

O=C1Nc2ccc(C(=O)c3ccco3)cc2/C1=C/c1cc(Cl)c(O)c(Cl)c1 [GW108X, reference compound]
metaphase duration (metaphase plate formation until anaphase onset) (RPE-1 cells): significant increase in metaphase duration

CSc1ncc2c(n1)-c1ccc(C(=O)O)cc1N(C)S2(=O)=O [M-201, 6-methyl-2-(methylthio)-6H-benzo[c]pyrimido[4,5-e][1,2]thiazine-8-carboxylic acid 5,5-dioxide]
% inhibition of KIF15 microtubule gliding activity (KIF15-N700): blocked KIF15 activity as effectively as Munesib-1

CSc1ncc2c(n1)-c1ccc(C(=O)N3CCNCC3)cc1N(C)S2(=O)=O [M-205, (6-methyl-2-(methylthio)-5,5-dioxido-6H-benzo[c]pyrimido[4,5-e][1,2]thiazin-8-yl)(piperazin-1-yl)methanone]
monopolarity index compared with the parent compound (KIRC-1 cells): substantially increased the monopolarity index

CSc1ncc2c(n1)-c1ccc(CO)cc1N(C)S2(=O)=O [M-206, 8-(hydroxymethyl)-6-methyl-2-(methylthio)-6H-benzo[c]pyrimido[4,5-e][1,2]thiazine 5,5-dioxide]
% inhibition of KIF15 microtubule gliding activity (KIF15-N700): blocked KIF15 activity as effectively as Munesib-1

N[C@@H](CSC(c1ccccc1)(c1ccccc1)c1ccccc1)C(=O)O [STLC, S-trityl-L-cysteine]
cell killing by STLC alone (TP53–/– RPE-1 cells): killed the majority
